{"source": "ChEMBL document CHEMBL1151442", "about": "“Genetic and phenotypic identification of fusidic acid-resistant mutants with the small-colony-variant phenotype in Staphylococcus aureus” (2007)", "format_in_all_cases": "functional", "key": {"Staphylococcus aureus [1]": {"system": "Staphylococcus aureus", "experiment": "Ratio of MIC for kanamycin-resistant Staphylococcus aureus harboring mutations in FusE gene to MIC for wild type kanamycin-susceptible Staphylococcus aureus AH001"}, "Staphylococcus aureus [2]": {"system": "Staphylococcus aureus", "experiment": "Ratio of MIC for kanamycin-resistant Staphylococcus aureus harboring mutations in FusA gene to MIC for wild type kanamycin-susceptible Staphylococcus aureus AH001"}, "Staphylococcus aureus [3]": {"system": "Staphylococcus aureus", "experiment": "Antibacterial activity against fusidic acid-resistant Staphylococcus aureus AH206 harboring Arg464Ser mutation in fusA gene after 18 to 24 hrs by Etest strip assay", "in_short": "(§1)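 Mutants of lab strain 8325-4 were selected on LA with FA 2 μg/ml for 48 h at 37°C and purified on selective medium. For the MIC, one colony was suspended in 0.9% NaCl to 0.5 McFarland and swabbed onto Mueller-Hinton agar. An Etest strip was applied and plates were incubated at 37°C for 18–24 h until the lawn was evident.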"}, "Staphylococcus aureus [4]": {"system": "Staphylococcus aureus", "experiment": "Antibacterial activity against fusidic acid-resistant Staphylococcus aureus AH194 harboring Pro404Leu mutation in fusA gene after 18 to 24 hrs by Etest strip assay", "in_short": "as §1"}, "Staphylococcus aureus [5]": {"system": "Staphylococcus aureus", "experiment": "Antibacterial activity against fusidic acid-resistant Staphylococcus aureus AH197 harboring Leu456Phe mutation in fusA gene after 18 to 24 hrs by Etest strip assay", "in_short": "as §1"}, "Staphylococcus aureus [6]": {"system": "Staphylococcus aureus", "experiment": "Antibacterial activity against fusidic acid-resistant Staphylococcus aureus AH190 harboring Arg464His mutation in fusA gene after 18 to 24 hrs by Etest strip assay", "in_short": "as §1"}, "Staphylococcus aureus [7]": {"system": "Staphylococcus aureus", "experiment": "Antibacterial activity against fusidic acid-resistant Staphylococcus aureus AH187 harboring His457Tyr mutation in fusA gene after 18 to 24 hrs by Etest strip assay", "in_short": "as §1"}, "Staphylococcus aureus [8]": {"system": "Staphylococcus aureus", "experiment": "Antibacterial activity against fusidic acid-resistant Staphylococcus aureus AH198 harboring Gly452Ser mutation in fusA gene after 18 to 24 hrs by Etest strip assay", "in_short": "as §1"}, "Staphylococcus aureus [9]": {"system": "Staphylococcus aureus", "experiment": "Antibacterial activity against fusidic acid-resistant Staphylococcus aureus AH207 harboring Thr385Asn mutation in fusA gene after 18 to 24 hrs by Etest strip assay", "in_short": "as §1"}, "Staphylococcus aureus [10]": {"system": "Staphylococcus aureus", "experiment": "Antibacterial activity against fusidic acid-resistant Staphylococcus aureus AH201 harboring Gly452Cys mutation in fusA after 18 to 24 hrs by Etest strip assay", "in_short": "as §1"}, "Staphylococcus aureus [11]": {"system": "Staphylococcus aureus", "experiment": "Antibacterial activity against fusidic acid-resistant Staphylococcus aureus AH196 harboring Pro406Leu mutation in fusA gene after 18 to 24 hrs by Etest strip assay", "in_short": "as §1"}}, "note": "Calls of active or inactive are those of the source. The calls are words filed in the database; no cut-off is given here.", "data": [{"sequence": "GENTAMICIN", "values": [{"measurement": "fold change (FC)", "setting": "Staphylococcus aureus [1]", "value": 4}, {"measurement": "fold change (FC)", "setting": "Staphylococcus aureus [2]", "value": 4}, {"measurement": "Activity", "setting": "Staphylococcus aureus [3]", "value": "Active"}, {"measurement": "Activity", "setting": "Staphylococcus aureus [4]", "value": "Active"}, {"measurement": "Activity", "setting": "Staphylococcus aureus [5]", "value": "Active"}, {"measurement": "Activity", "setting": "Staphylococcus aureus [6]", "value": "Active"}, {"measurement": "Activity", "setting": "Staphylococcus aureus [7]", "value": "Active"}, {"measurement": "Activity", "setting": "Staphylococcus aureus [8]", "value": "Active"}, {"measurement": "Activity", "setting": "Staphylococcus aureus [9]", "value": "Active"}, {"measurement": "Activity", "setting": "Staphylococcus aureus [10]", "value": "Active"}, {"measurement": "Activity", "setting": "Staphylococcus aureus [11]", "value": "Active"}]}]}
